Source: ChEMBL document CHEMBL4024765 (J Med Chem, 2017)
≈ marks a conversion by molar mass, not a printed value.

Columns and labels:
Plasmodium falciparum [1] = assay: Antiplasmodial activity against chloroquine-resistant synchronized trophozoite stage of Plasmodium falciparum 7G8 after 48 hrs by NBT dye based LDH assay; type: functional; details: 7G8, 48 h
Plasmodium falciparum [2] = assay: Antiplasmodial activity against chloroquine-resistant synchronized trophozoite stage of Plasmodium falciparum Dd2 after 48 hrs by NBT dye based LDH assay; type: functional; details: Dd2, 48 h
Plasmodium falciparum [3] = assay: Antiplasmodial activity against chloroquine-sensitive synchronized trophozoite stage of Plasmodium falciparum NF54 after 48 hrs by NBT dye based LDH assay; type: functional; details: NF54, 48 h
Plasmodium falciparum [4] = assay: Resistance index, ratio of IC50 for chloroquine-resistant synchronized trophozoite stage of Plasmodium falciparum Dd2 to IC50 for chloroquine-sensitive synchronized trophozoite stage of Plasmodium falciparum NF54; type: functional
Plasmodium falciparum [5] = assay: Resistance index, ratio of IC50 for chloroquine-resistant synchronized trophozoite stage of Plasmodium falciparum 7G8 to IC50 for chloroquine-sensitive synchronized trophozoite stage of Plasmodium falciparum NF54; type: functional
Plasmodium berghei = assay: Antimalarial activity against chloroquine-sensitive Plasmodium berghei ANKA infected in C57BL/6 mouse assessed as supression of parasitemia at 30 mg/kg, po administered for 4 consecutive days starting at 2 hrs post infection by peter's test relative to control; type: functional
In short: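 P. berghei ANKA passaged in C57BL/6 donor; test mice infected ip with 200 μL of 1 × 10⁷ parasitized erythrocytes in PBS. Oral dosing 30 mg/kg at 2 h post-infection, then daily D0–D3; PBS-dosed controls. Parasitemia read on D4 from Giemsa-stained, methanol-fixed tail thin films; suppression relative to control.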

Liver [6] = assay: Drug metabolism in BALB/c mouse liver microsomes assessed as aldehyde reduction at 1 uM in presence of NADPH by mass spectrometric analysis; type: ADME, microsome
In short: (§1)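 Compound at 1 μM with 0.35 mg/ml male BALB/c mouse liver microsomes, 1 mM NADPH, 100 mM phosphate pH 7.4, 37 °C, 30 min; triplicate. Stopped by ice-cold acetonitrile with carbamazepine internal standard; parent loss by LC-MS/MS (ESI positive, MRM) as % remaining; scan data screened for putative metabolite fragments.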

[7] = n-Octanol-buffer distribution coefficient, log D of the compound at pH 5 incubated for 4 hrs by UV-vis based shake flask method; type: physicochemical
Liver [8] = assay: Drug metabolism in BALB/c mouse liver microsomes assessed as N-dealkylation on tertiary amine at 1 uM in presence of NADPH by mass spectrometric analysis; type: ADME, microsome; in short: as §1
Liver [9] = assay: Drug metabolism in BALB/c mouse liver microsomes assessed as oxidation of aldehyde to carboxylic acid at 1 uM in presence of NADPH by mass spectrometric analysis; type: ADME, microsome; in short: as §1
[10] = Metabolic stability in BALB/c mouse liver microsomes assessed as parent compound remaining at 1 uM after 30 mins in presence of NADPH by LC-MS/MS analysis; type: ADME, microsome; details: read-out: Stability; in short: as §1
[11] = Kinetic solubility of compound in simulating fasting state biorelevant media at pH 6.5 after 2 hrs by shake flask method; type: physicochemical; details: fasted-state simulating biorelevant medium, read-out: Kinetic_solubility
[12] = Intrinsic clearance in BALB/c mouse liver microsomes at 1 uM in presence of NADPH by LC-MS/MS analysis; type: ADME, microsome; details: read-out: CLH; in short: as §1
CHO = assay: Cytotoxicity against CHO cells by MTT assay; type: cell-based; details: Cricetulus griseus
In short: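 MTT assay on CHO cells. DMSO stock diluted in complete medium; 10-fold serial dilutions, 6 concentrations from 100 to 0.001 μg/mL; emetine reference; triplicate on each occasion. IC50 from non-linear fit of full dose-response curves.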

Plasmodium falciparum [13] = assay: Decrease in hemozoine formation in chloroquine-sensitive synchronized ring stage of Plasmodium falciparum NF54 after 32 hrs by flow cytometric analysis; type: functional
In short: (§2)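 Sorbitol-synchronized (5%) ring-stage cultures exposed to compound at multiples of IC50 for 32 h; trophozoites freed with 0.05% saponin, PBS-washed, counted by hemocytometer and flow cytometry. Hypotonic lysis/sonication, then sequential SDS/pyridine fractionation into hemoglobin, free heme and hemozoin (SDS/NaOH) fractions; each measured by UV-vis as Fe(III) heme-pyridine complex.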

Plasmodium falciparum [14] = assay: Increase in free heme levels in chloroquine-sensitive synchronized ring stage of Plasmodium falciparum NF54 after 32 hrs by flow cytometric analysis; type: functional; in short: as §2
Liver [15] = assay: Drug metabolism in BALB/c mouse liver microsomes assessed as oxidation of quinoline core or pyridyl ring at 1 uM in presence of NADPH by mass spectrometric analysis; type: ADME, microsome; in short: as §1
Plasmodium falciparum [16] = assay: Increase in hemoglobin levels in chloroquine-sensitive synchronized ring stage of Plasmodium falciparum NF54 after 32 hrs by flow cytometric analysis; type: functional; in short: as §2
Liver [17] = assay: Drug metabolism in BALB/c mouse liver microsomes assessed as N-dealkylation with oxidative deamination at 1 uM in presence of NADPH by mass spectrometric analysis; type: ADME, microsome; in short: as §1
[18] = Selectivity index, ratio of IC50 for CHO cells to IC50 for chloroquine-sensitive synchronized trophozoite stage of Plasmodium falciparum NF54; type: toxicity; details: hamster; read-out: Ratio IC50
[19] = Half life in BALB/c mouse liver microsomes at 1 uM in presence of NADPH by LC-MS/MS analysis; type: ADME, microsome; in short: as §1
[20] = Inhibition of beta hematin formation by detergent based assay
In short: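 β-hematin formation from hematin in 1 M acetate buffer pH 4.9 with NP40 detergent, compound serially diluted from 20 mM DMSO stock; ~5 h at 37 °C. Free heme complexed with pyridine/acetone/HEPES pH 7.4 solution, absorbance at 405 nm; IC50 from dose-response curves.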

[21] = n-Octanol-buffer distribution coefficient, log D of the compound at pH 7.4 […] by HPLC based shake flask method; type: physicochemical

SMILES | IC50 (Plasmodium falciparum [1]) | IC50 (Plasmodium falciparum [2]) | IC50 (Plasmodium falciparum [3]) | Ratio IC50 (Plasmodium falciparum [4]) | Ratio IC50 (Plasmodium falciparum [5]) | Activity (Plasmodium berghei) | Drug metabolism (Liver [6]) | logD at 4 h [7] | Drug metabolism (Liver [8]) | Drug metabolism (Liver [9]) | remaining at 0.5 h, 1 µM [10] | solubility kinetic at 2 h [11] | CLint scaled at 1 µM [12] | IC50 (CHO) | Activity (Plasmodium falciparum [13]) | Activity (Plasmodium falciparum [14]) | Drug metabolism (Liver [15]) | Activity (Plasmodium falciparum [16]) | half-life at 1 µM [19] | IC50 [20] | other results
C[C@H]1[C@H](OC(=O)CCC(=O)O)O[C@@H]2O[C@@]3(C)CC[C@H]4[C@H](C)CC[C@@H]1[C@@]24OO3 [ARTESUNATE] | 7.7 nM | 14.3 nM | 5.6 nM | 2.6 | 1.4 |  |  |  |  |  |  |  |  |  |  |  |  |  |  |  | 
CN(Cc1cccc(CNc2ccnc3cc(Cl)ccc23)c1)Cc1ccccn1 | 83.8 nM | 124 nM | 30.1 nM | 4.1 | 2.8 | 97.8% | Metabolite_Detected | 0.82 | Metabolite_Detected | Metabolite_Detected | 2.96% | 59.8 µM (≈ 24.1 µg/mL) | 1140 mL/min/kg | 8300 nM | Dose-dependent effect | Dose-dependent effect | Metabolite_Detected | Dose-dependent effect | 5.89 min | 20800 nM | Drug metabolism (Liver [17]): Metabolite_Detected; selectivity ratio [18]: 275; logD [21]: 2.47
CN(Cc1ccc(CNc2ccnc3cc(C#N)ccc23)cc1)Cc1ccccn1 | 134 nM | 146 nM | 76.4 nM | 1.9 | 1.8 | 98% | Metabolite_Detected | 1 | Metabolite_Detected | Metabolite_Detected | 3.63% | 144 µM (≈ 56.5 µg/mL) | 1100 mL/min/kg | 11200 nM | Dose-dependent effect | Dose-dependent effect | Metabolite_Detected | Dose-dependent effect | 6.22 min | 24800 nM | Drug metabolism (Liver [17]): Metabolite_Detected; selectivity ratio [18]: 146; logD [21]: 2.84
CN(Cc1ccccc1)Cc1cccc(CNc2ccnc3cc(Cl)ccc23)c1 [listing 1 of 2 here] |  |  |  |  |  |  |  |  |  |  |  |  |  |  | Dose-dependent effect | Dose-dependent effect |  | Dose-dependent effect |  |  | 
Cc1ncc2n1-c1ccc(Cl)cc1C(c1ccccc1F)=NC2 [MIDAZOLAM] |  |  |  |  |  |  |  |  |  |  | 1.33% |  | 1420 mL/min/kg |  |  |  |  |  | 4.74 min |  | 
CN(Cc1ccccc1)Cc1cccc(CNc2ccnc3cc(Cl)ccc23)c1.Cl | 69.6 nM | 44.5 nM | 14.4 nM | 3.1 | 4.8 | 97.5% | Metabolite_Detected | 1.33 | Metabolite_Detected | Metabolite_Detected | 3.57% | 51.8 µM | 1110 mL/min/kg | 9500 nM |  |  | Metabolite_Detected |  | 6.15 min | 13400 nM | Drug metabolism (Liver [17]): Metabolite_Detected; selectivity ratio [18]: 660; logD [21]: 3.56
CN(Cc1ccc(CNc2ccnc3cc(Cl)ccc23)cc1)Cc1ccccn1 | 114 nM | 151 nM | 38.5 nM | 3.9 | 3 | 91.4% | Metabolite_Detected | 0.84 | Metabolite_Detected | Metabolite_Detected | 2.08% | 197 µM (≈ 79.2 µg/mL) | 1250 mL/min/kg | 15700 nM | Dose-dependent effect | Dose-dependent effect | Metabolite_Detected | Dose-dependent effect | 5.35 min | 17200 nM | Drug metabolism (Liver [17]): Metabolite_Detected; selectivity ratio [18]: 408; logD [21]: 2.85
COC(=O)[C@H]1[C@H]2C[C@@H]3c4[nH]c5cc(OC)ccc5c4CCN3C[C@H]2C[C@@H](OC(=O)c2cc(OC)c(OC)c(OC)c2)[C@@H]1OC [RESERPINE] |  |  |  |  |  |  |  |  |  |  |  | < 5 µM |  |  |  |  |  |  |  |  | 
CN(Cc1ccccc1)Cc1cccc(CNc2ccnc3cc(Cl)ccc23)c1 [listing 2 of 2 here] |  |  |  |  |  | 99.9% |  |  |  |  |  |  |  |  |  |  |  |  |  |  | 
CCN(CC)CCCC(C)Nc1ccnc2cc(Cl)ccc12 (configuration not stated) [CHLOROQUINE] |  |  |  |  |  | 91.2% |  |  |  |  |  |  |  |  |  |  |  |  |  |  | 
CCN(CC)CCCC(C)Nc1ccnc2cc(Cl)ccc12 (configuration not stated) |  |  |  |  |  |  |  |  |  |  |  |  |  |  | Dose-dependent effect | Dose-dependent effect |  | Dose-dependent effect |  |  | 
CCN(CC)CCCC(C)Nc1ccnc2cc(Cl)ccc12 (configuration not stated) [CHLOROQUINE PHOSPHATE] |  |  |  |  |  |  |  |  |  |  |  |  |  |  |  |  |  |  |  | 26100 nM | 
